These results are taken from ChEMBL document CHEMBL4049426, “Identification of the Clinical Candidate (R)-(1-(4-Fluorophenyl)-6-((1-methyl-1H-pyrazol-4-yl)sulfonyl)-4,4a,5,6,7,8-hexahydro-1H-pyrazolo[3,4-g]isoquinolin-4a-yl)(4-(trifluoromethyl)pyridin-2-yl)methanone (CORT125134): A Selective Glucocorticoid Receptor (GR) Antagonist” (J Med Chem, 2017).

For one series, the target named is T1, Cytochrome P450 2B6 (Homo sapiens, UniProt P20813).
T1 sequence (P20813 whole entry): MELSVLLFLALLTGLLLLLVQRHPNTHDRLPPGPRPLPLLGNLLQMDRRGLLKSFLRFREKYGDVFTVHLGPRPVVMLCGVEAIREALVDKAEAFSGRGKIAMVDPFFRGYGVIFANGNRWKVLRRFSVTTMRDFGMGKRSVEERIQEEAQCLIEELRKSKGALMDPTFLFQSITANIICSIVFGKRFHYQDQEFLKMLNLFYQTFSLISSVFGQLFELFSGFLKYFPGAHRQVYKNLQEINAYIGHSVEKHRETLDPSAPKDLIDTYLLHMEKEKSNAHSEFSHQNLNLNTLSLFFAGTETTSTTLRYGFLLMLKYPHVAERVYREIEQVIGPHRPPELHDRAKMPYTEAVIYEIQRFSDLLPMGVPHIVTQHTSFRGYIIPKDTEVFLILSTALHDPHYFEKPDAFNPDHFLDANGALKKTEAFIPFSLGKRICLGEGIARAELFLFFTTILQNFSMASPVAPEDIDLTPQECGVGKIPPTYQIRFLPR
In words: Induction of CYP2B6 in human hepatocytes. Type of series: ADME, cell-based.

In the next series the target is Cytochrome P450 3A4 (Homo sapiens, UniProt P08684). In words: Inhibition of CYP3A4 (unknown origin). Type of series: ADME.
Cytochrome P450 3A4, sequence (P08684 whole entry): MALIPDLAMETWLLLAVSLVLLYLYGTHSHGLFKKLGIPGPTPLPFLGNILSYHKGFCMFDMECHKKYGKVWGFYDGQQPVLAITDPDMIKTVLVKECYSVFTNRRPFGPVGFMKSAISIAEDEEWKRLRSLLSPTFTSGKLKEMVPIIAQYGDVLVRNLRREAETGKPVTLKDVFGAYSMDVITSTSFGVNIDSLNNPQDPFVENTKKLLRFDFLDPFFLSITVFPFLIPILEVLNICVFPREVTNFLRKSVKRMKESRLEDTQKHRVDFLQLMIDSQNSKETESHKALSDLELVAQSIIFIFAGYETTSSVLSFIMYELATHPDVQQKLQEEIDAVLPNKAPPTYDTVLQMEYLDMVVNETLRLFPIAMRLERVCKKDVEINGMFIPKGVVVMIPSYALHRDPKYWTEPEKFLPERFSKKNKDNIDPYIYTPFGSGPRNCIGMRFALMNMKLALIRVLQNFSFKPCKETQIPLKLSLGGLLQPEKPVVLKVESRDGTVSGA
Another series concerns Rattus norvegicus. As to the kind of experiment: In vivo antagonist activity at glucocorticoid receptor in Sprague-Dawley rat cortisone model of exogenous Cushing's syndrome assessed as inhibition of plasma insulin levels at 30 mg/kg, po bid via gavage for 6 days pretreated for 12 hrs followed by cortisone 21-acetate treatment measured 24 hrs after last cortisone 21-acetate treatment. The series is classed as functional, organism-based. The method in brief:
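Male Sprague Dawley rats (200-250g), 3-day vehicle baseline, groups of eight. Compound as suspension in DMSO:Tween 80:0.5% HPMC 10:0.1:89.9, oral gavage twice daily for 6 days; cortisone 21-acetate 30mg/kg s.c. daily in 1% methylcellulose. Tail-vein blood 24 h after last cortisone (12 h after last compound); glucose by clinical reagent, insulin by ultrasensitive rat ELISA.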

The nature of series [1]: Cmax in monkey plasma at 20 mg/kg, po measured up to 24 hrs by LC/MS analysis. Type of series: ADME, organism-based, Macaca mulatta. The settings on record: rhesus monkey. Set-up: dose 20 mg/kg, route oral. Put shortly: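 Monkey i.v./p.o. study: oral 20mg/kg in 10% DMSO, 0.1% Tween 80, 0.5% hydroxypropylmethylcellulose in water; i.v. dose 1mg/kg.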
For the next series, the target named is T2, Glucocorticoid receptor (Rattus norvegicus, UniProt P06536).
T2 sequence (P06536 whole entry): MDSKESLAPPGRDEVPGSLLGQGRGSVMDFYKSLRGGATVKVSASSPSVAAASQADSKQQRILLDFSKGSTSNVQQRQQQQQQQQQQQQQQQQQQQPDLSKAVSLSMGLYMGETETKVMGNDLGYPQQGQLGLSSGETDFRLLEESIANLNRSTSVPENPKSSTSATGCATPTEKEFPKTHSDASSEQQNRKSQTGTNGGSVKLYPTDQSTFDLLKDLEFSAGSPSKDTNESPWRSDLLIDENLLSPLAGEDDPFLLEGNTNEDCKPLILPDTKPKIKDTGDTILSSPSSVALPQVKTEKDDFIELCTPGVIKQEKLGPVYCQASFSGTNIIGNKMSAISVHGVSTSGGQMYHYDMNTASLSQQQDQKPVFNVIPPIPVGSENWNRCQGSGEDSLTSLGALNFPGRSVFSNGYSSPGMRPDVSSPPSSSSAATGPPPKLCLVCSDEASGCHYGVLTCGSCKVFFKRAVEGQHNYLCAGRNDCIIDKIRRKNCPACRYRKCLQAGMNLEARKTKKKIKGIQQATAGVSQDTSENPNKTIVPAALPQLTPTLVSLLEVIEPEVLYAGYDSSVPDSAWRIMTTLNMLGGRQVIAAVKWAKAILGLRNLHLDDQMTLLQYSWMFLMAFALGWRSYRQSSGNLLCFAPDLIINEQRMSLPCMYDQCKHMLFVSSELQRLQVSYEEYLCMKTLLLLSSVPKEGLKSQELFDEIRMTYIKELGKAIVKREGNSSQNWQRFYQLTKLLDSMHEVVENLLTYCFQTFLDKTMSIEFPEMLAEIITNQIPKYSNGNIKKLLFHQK
As to the kind of experiment: (§1) Agonist activity at rat glucocorticoid receptor in primary hepatocytes assessed as induction of tyrosine amino transferase activity measured after 20 hrs. Type of series: cell-based.

The target in series [2] is T3, Glucocorticoid receptor (Rattus norvegicus) (UniProt P06536).
T3 sequence (whole entry): T2 sequence (P06536 whole entry)
Described as §1. The series is classed as cell-based.

The target in series [3] is T4, Glucocorticoid receptor (Homo sapiens) (UniProt P04150).
T4 sequence (whole entry): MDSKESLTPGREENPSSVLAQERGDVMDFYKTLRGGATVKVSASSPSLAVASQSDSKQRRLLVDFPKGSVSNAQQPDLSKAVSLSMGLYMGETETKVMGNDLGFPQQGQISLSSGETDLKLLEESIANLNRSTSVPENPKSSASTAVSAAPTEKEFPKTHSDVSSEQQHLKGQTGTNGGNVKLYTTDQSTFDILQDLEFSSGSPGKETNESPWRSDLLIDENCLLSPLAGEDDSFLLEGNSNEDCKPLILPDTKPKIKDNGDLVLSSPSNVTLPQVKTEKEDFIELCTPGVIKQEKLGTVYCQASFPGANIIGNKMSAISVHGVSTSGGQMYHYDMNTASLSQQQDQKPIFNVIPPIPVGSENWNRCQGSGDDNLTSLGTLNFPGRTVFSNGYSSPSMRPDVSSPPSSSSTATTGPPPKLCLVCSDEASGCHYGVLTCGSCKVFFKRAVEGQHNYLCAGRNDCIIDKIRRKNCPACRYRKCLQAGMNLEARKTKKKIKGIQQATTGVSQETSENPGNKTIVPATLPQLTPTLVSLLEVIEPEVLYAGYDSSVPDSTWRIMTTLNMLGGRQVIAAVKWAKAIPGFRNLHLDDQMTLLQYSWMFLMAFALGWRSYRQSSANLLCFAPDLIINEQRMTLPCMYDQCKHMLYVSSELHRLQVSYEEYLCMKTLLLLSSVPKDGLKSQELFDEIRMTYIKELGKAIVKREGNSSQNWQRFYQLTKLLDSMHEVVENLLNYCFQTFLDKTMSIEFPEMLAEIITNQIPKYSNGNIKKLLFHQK
As to the kind of experiment: Displacement of fluormone GS Red from human glucocorticoid receptor at 1 uM after 4 hrs by fluorescence polarization assay relative to control. (Fluorescence polarisation rises when a labelled molecule tumbles more slowly, as on binding a larger partner.)

The source made the active and inactive calls. No cut-off for these calls is given here.

As a reminder, the IC50 is the point on the concentration scale where inhibition reaches its midpoint. For orientation: inhibition means the percentage by which the read-out fell short of the control. One may read the Cmax as the maximum level reached in the sampled fluid or tissue. What is called EC50 is the concentration that produces a half-maximal response. By Emax is commonly meant the greatest response seen or fitted, relative to the assay's reference. For the molecule `Cn1cc(S(=O)(=O)N2CCC3=Cc4c(cnn4-c4ccc(F)cc4)C[C@]3(C(=O)c3cc(C(F)(F)F)ccn3)C2)cn1` [RELACORILANT], the Activity entry on Cytochrome P450 2B6 is “Not Active”. The molecule also gave an IC50 on Cytochrome P450 3A4 of 1300 nM. Also, the inhibition result in the series with Rattus norvegicus is “Active”. Moreover, the Cmax in series [1] was determined as 1140 ng/mL. Further, the half-maximal effective concentration (EC50) at Glucocorticoid receptor is greater than 10000 nM. Also, the Emax in series [2] worked out at 22%. The same molecule registered an inhibition in series [3] of 100%.
